The values that follow come from ChEMBL document CHEMBL4130614, “Synthesis and Bioactivity of Reduced Chalcones Containing Sulfonamide Side Chains” (J Nat Prod, 2018).

Structures are written as SMILES.

For orientation: MIC99 means the lowest concentration that inhibits either 99% of growth or 99% of the strains tested, depending on the study. The term IC50 denotes the midpoint of a concentration-inhibition curve.

In experiment [1] the test system is Mycobacterium tuberculosis. Description: Antibacterial activity against Mycobacterium tuberculosis H37Rv ATCC 25618 measured at 24 hrs interval by BACTEC radiometric method. In kind it is functional. A digest of the protocol: (§1)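 H37Rv grown in 7H9 with ADC to about 0.16 A600 (one McFarland), inoculated into BACTEC vials and incubated at 37 °C to GI 500 (±50). This primary culture was then dosed with filter-sterilised compound at 10 μM in DMSO (final DMSO 2.5%) and held at 37 °C. Growth was read every 24 h as radiometric CO₂ growth index against controls.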

Another experiment relates to Plasmodium falciparum. Description: Antiplasmodial activity against chloroquine-sensitive Plasmodium falciparum NF54 by lactate dehydrogenase assay. In kind it is functional, organism-based. In short, it runs like this: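 Asexual erythrocyte-stage P. falciparum kept in continuous in vitro culture (modified Trager–Jensen). Activity quantified by parasite lactate dehydrogenase assay (modified Makler method). Triplicate wells, on one or two separate occasions. IC50 from full dose–response curves by nonlinear curve fitting. Chloroquine run as internal standard to monitor conditions.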

Experiment [2] relates to Mycobacterium tuberculosis. Description: Antibacterial activity against Mycobacterium tuberculosis H37Rv ATCC 25618 assessed as growth inhibition at 10 uM measured at 24 hrs interval by BACTEC radiometric method relative to control. In kind it is functional. The settings on record: for inhibition of growth at 10 µM: Mycobacterium tuberculosis, H37Rv ATCC 25618, 24 h, read-out: GI. In short, it runs like this:
as §1

The mark [3] stands for this setting: Mycobacterium tuberculosis, H37Rv ATCC 25618, 24 h, read-out: MIC99.

Regarding `NS(=O)(=O)c1ccc(NCc2ccc(CCCc3ccccc3)cc2O)cc1`, in experiment [1] (setting [3]), the MIC99 is over 10 µM. In the experiment with Plasmodium falciparum, the concentration for half-maximal inhibition (IC50) entry is listed as “Not Active”. Moreover, in experiment [2], the inhibition of growth at 10 µM stood at 14%.

With `CN(C)Cc1ccc(CCCc2ccccc2)cc1O.Cl`, the MIC99 in experiment [1] is over 10 µM. For the same compound, the “growth inhibition (GI)” value in experiment [2] is listed as 36%.

In the case of `Nc1ccc(S(N)(=O)=O)cc1` [SULFANILAMIDE], the MIC99 in experiment [1] (setting [3]) was over 10 µM. The IC50 result in the experiment with Plasmodium falciparum is “Not Active”. The inhibition of growth at 10 µM in experiment [2] was determined as 0%.

As for `COc1ncnc(NS(=O)(=O)c2ccc(N)cc2)c1OC` [SULFADOXINE], the IC50 entry in the experiment on Plasmodium falciparum is reported as “Not Active”.

With `CN(C)Cc1ccc(CCCc2ccccc2)cc1O`, in experiment [1] (setting [3]), the MIC99 is over 10 µM. Moreover, in experiment [2], the “growth inhibition (GI)” value was determined as 74%.

As for `Oc1cccc(CCCc2ccccc2)c1`, the MIC99 in experiment [1] (setting [3]) is over 10 µM. Also, in the experiment on Plasmodium falciparum, the IC50 entry is recorded as “Not Active”. Also, the inhibition of growth at 10 µM in experiment [2] turned out to be 94%.

With `Cc1cc(NS(=O)(=O)c2ccc(N)cc2)no1` [SULFAMETHOXAZOLE], the IC50 result with Plasmodium falciparum is on record as “Not Active”.

For `Oc1ccc(CCCc2ccccc2)cc1`, the MIC99 in experiment [1] (setting [3]) is over 10 µM. Also, the inhibition of growth at 10 µM in experiment [2] came out at 96%.

Take `C[C@H]1[C@H](OC(=O)CCC(=O)O)O[C@@H]2O[C@@]3(C)CC[C@H]4[C@H](C)CC[C@@H]1[C@@]24OO3` [ARTESUNATE]: in the experiment with Plasmodium falciparum (Plasmodium falciparum, NF54, read-out: IC50), the IC50 was under 5.2 µM.

With `CN(C)Cc1cc(CCCc2ccccc2)cc(CN(C)C)c1O`, the MIC99 in experiment [1] (setting [3]) was over 10 µM. In addition, the inhibition of growth at 10 µM in experiment [2] came to 42%.

On to `NS(=O)(=O)c1ccc(NCc2cc(CCCc3ccccc3)cc(CNc3ccc(S(N)(=O)=O)cc3)c2O)cc1`, for which, in experiment [1] (setting [3]), the MIC99 was over 10 µM. Besides, the inhibition of growth at 10 µM in experiment [2] was found to be 0%.

With `CN(C)Cc1cc(CCCc2ccccc2)cc(CN(C)C)c1O.Cl.Cl`, the MIC99 in experiment [1] is over 10 µM. In experiment [2], the “growth inhibition (GI)” value was found to be 33%.
